Experimental data reported in ChEMBL document CHEMBL4619773, “Chemoreactive-Inspired Discovery of Influenza A Virus Dual Inhibitor to Block Hemagglutinin-Mediated Adsorption and Membrane Fusion” (J Med Chem, 2020).
Calls of active or inactive are those of the source. No cut-off for these calls is given here.

Experiments:
Influenza A virus [1] = test: Antiviral activity against Influenza A virus (A/Puerto Rico/8/1934(H1N1)) infected in Kunming mouse assessed as improvement in body weight at 5 to 10 mg/kg/day, po starting 4 hrs after viral challenge and continued for 7 days and measured up to day 14 by plaque assay; type: functional, organism-based
Method in brief: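 Groups of 10 female Kunming mice were infected intranasally with PR8 (1000 PFU/mouse) on day 0 and dosed once daily for seven days. Weight and clinical signs were recorded daily. Mice losing more than 25% of pre-infection weight were scored dead and euthanized; survivors were killed on day 14.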

[2] = Toxicity in Kunming mouse assessed as effect on ALT level at 5 to 10 mg/kg/day, po for 7 days; type: organism-based; conditions: in vivo, 168 h
Method in brief: (§1)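 Male Kunming mice (20–25 g) received compound orally at 5 or 10 mg/kg/day, suspended in 0.5% sodium carboxymethyl cellulose, once daily for 7 days; controls received vehicle. Serum was collected under isoflurane 24 h after the last dose. AST, ALT, CR, BUN, LDH, CK and CK-MB were measured with commercial kits.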

[3] = Cumulative drug excretion in mouse urine at 0.5 mg/kg, iv administered as single dose measured after 72 hrs; type: ADME, organism-based; conditions: read-out: Drug excretion
Method in brief: (§2)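 Single oral (gavage, 0.5% CMC-Na) or iv (tail vein, PEG400) dosing was given to male Kunming mice or Sprague Dawley rats held in metabolic cages. Urine and feces were collected at intervals to 72 h. Feces were dried, ground and homogenized in water (1:9 w/v). Samples were precipitated with acetonitrile containing internal standard and analysed by LC-MS/MS.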

Influenza A virus [4] = test: Antiviral activity against Influenza A virus (A/Puerto Rico/8/1934(H1N1)) infected in MDCK cells by HA assay; type: functional, organism-based
Method in brief: (§3)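 MDCK cells were infected at high moi (≈3.0 PFU/cell). Virus-containing supernatants were serially diluted 2-fold and mixed with an equal volume of 1% chicken red blood cells. After 60 min at 4 °C, wells were scored for button sedimentation versus opaque agglutination to give titers.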

[5] = Cmax in mouse at 5 mg/kg, po administered as single dose; type: ADME, organism-based; parameters: dose 5 mg/kg, route oral; conditions: in vivo
Method in brief: (§4)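 Male Kunming mice (20-25 g) and male Sprague Dawley rats (180-220 g) were fasted 12 h before dosing. Oral dosing was by gavage as a suspension in 0.5% sodium carboxymethyl cellulose; iv dosing was via tail vein in PEG400. Serial plasma samples were taken to 24 h, protein-precipitated with acetonitrile plus N-CH3 internal standard, and quantified by LC-MS/MS (n=3). Bioavailability = AUCoral/AUCiv.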

[6] = Cumulative drug excretion in mouse urine at 5 mg/kg, po administered as single dose measured after 72 hrs; type: ADME, organism-based; conditions: read-out: Drug excretion; method in brief: as §2
Influenza A virus [7] = test: Antiviral activity against Influenza A virus (A/Puerto Rico/8/1934(H1N1)) infected in MDCK cells assessed as decrease in viral titers at 50 ug/ml added during adsorption stage and measured 24 hrs post infection by HA assay; type: functional, organism-based; method in brief: as §3
[8] = Oral bioavailability in mouse at 5 mg/kg administered as single dose; type: ADME, organism-based; conditions: in vivo
Method in brief: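 Male Kunming mice (20–25 g) and male SD rats (180–220 g) were fasted 12 h before dosing. Compound was suspended in 0.5% CMC-Na and given by gavage (5 mg/kg mice, 3.5 mg/kg rats), or dissolved in PEG400 and given iv via tail vein (0.5 mg/kg mice, 0.35 mg/kg rats). Plasma was sampled from 5 min to 24 h and analysed by LC-MS/MS (n=3). F = AUCoral/AUCiv.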

[9] = Metabolic stability in mouse liver microsomes at 2 uM after 60 mins; type: ADME, Microsome; conditions: read-out: Stability
Method in brief: (§5)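 Mouse, rat or human liver microsomes (final 0.5 mg/mL protein) were preincubated with an NADPH-regenerating system in 50 mM Tris-HCl pH 7.4 at 37 °C for 5 min. Compound was added at 2 µM final and incubated at 37 °C; NADPH-free incubations served as controls. Reactions were quenched with acetonitrile plus internal standard at 60 min. Percent remaining was measured by LC-MS/MS (n=3).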

Influenza A virus [10] = test: Antiviral activity against Influenza A virus (A/Puerto Rico/8/1934(H1N1)) infected in Kunming mouse assessed as decrease in lung TNFalpha level at 20 to 40 ug/day dosed intranasally starting 4 hrs after viral challenge and continued for 4 days by ELISA; type: functional, organism-based
Method in brief: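 Four-week-old female Kunming mice received PR8 intranasally (500 PFU/mouse in 40 µL PBS) and were then dosed once daily orally or intranasally. Lungs were collected on day 4, and TNF-α and IL-6 in lung tissue were measured by ELISA.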

[11] = Selectivity index, ratio of CC50 for cytotoxicity in dog MDCK cells assessed as reduction in cell viability incubated for 48 hrs by crystal violet staining based assay to […] in dog MDCK cells assessed as reduction in cell viability incubated for 48 hrs by crystal violet staining based assay
[12] = Toxicity in Kunming mouse assessed as effect on CK-MB level at 5 to 10 mg/kg/day, po for 7 days; type: organism-based; conditions: in vivo, 168 h; method in brief: as §1
[13] = Metabolic stability in rat liver microsomes at 2 uM after 60 mins; type: ADME, Microsome; conditions: read-out: Stability; method in brief: as §5
[14] = Cumulative drug excretion in rat feces at 3.5 mg/kg, po administered as single dose measured after 72 hrs; type: ADME, organism-based; conditions: faeces, read-out: Drug excretion; method in brief: as §2
[15] = Binding affinity to Influenza A virus (A/Aichi/2/1968(H3N2)) Hemagglutinin at 1.5625 to 50 uM by SPR assay
Method in brief: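 HA protein was immobilized on CM5 chips. Compound (50, […], 12.5, 6.25, 3.125, 1.5625 µM) was injected for 2 min, followed by a 10-min PBST wash and regeneration with 2 mM NaOH for 30 s. Runs were at 25 °C with 2 µl/s flow, using a blank HA-free reference channel. KD was obtained from kinetic fitting.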

Influenza A virus [16] = test: Antiviral activity against Influenza A virus (A/Aichi/2/1968(H3N2)) infected in MDCK cells incubated for 3 days by crystal violet staining based plaque assay; type: functional, organism-based; conditions: 72 h
Method in brief: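 Confluent MDCK monolayers were exposed to 10-fold serial virus dilutions for 1 h at 37 °C, then washed. The overlay was DMEM with 1.5% agarose, 0.02% DEAE-dextran and 1 µg/ml TPCK-trypsin. After 3 days at 37 °C in 5% CO2, cells were fixed with 0.05% glutaraldehyde, stained with 1% crystal violet in 20% ethanol, and plaques were counted.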

[17] = AUC (0 to t) in rat at 3.5 mg/kg , po administered as single dose; type: ADME, organism-based; conditions: in vivo; method in brief: as §4
[18] = Toxicity in Kunming mouse assessed as effect on AST level at 5 to 10 mg/kg/day, po for 7 days; type: organism-based; conditions: in vivo, 168 h; method in brief: as §1
[19] = molecular target: Hemagglutinin (Influenza A virus (A/Puerto Rico/8/1934(H1N1))) (UniProt P03452); test: Inhibition of Hemagglutinin in Influenza A virus (A/Puerto Rico/8/1934(H1N1)) assessed as reduction in virus-induced aggregation of chicken erythrocytes at 3.125 to 50 ug/mL incubated for 60 mins by hemagglutination assay
Method in brief: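 Hemagglutination inhibition with PR8 virus and chicken RBCs standardized per the WHO manual. Virus was serially diluted 2-fold and 1% cRBCs were added at equal volume. After 60 min at 4 °C, negative wells show a sedimented red button and positive wells stay opaque without sedimentation. Compound was tested at 3.125–50 µg/mL.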

Influenza A virus H3N2 = test: Antiviral activity against Influenza A virus H3N2 (A/swine/Minnesota/02719/2009) infected in MDCK cells by HA assay; type: functional, organism-based; method in brief: as §3

Hemagglutinin (Influenza A virus (A/Puerto Rico/8/1934(H1N1))), sequence (P03452 whole entry): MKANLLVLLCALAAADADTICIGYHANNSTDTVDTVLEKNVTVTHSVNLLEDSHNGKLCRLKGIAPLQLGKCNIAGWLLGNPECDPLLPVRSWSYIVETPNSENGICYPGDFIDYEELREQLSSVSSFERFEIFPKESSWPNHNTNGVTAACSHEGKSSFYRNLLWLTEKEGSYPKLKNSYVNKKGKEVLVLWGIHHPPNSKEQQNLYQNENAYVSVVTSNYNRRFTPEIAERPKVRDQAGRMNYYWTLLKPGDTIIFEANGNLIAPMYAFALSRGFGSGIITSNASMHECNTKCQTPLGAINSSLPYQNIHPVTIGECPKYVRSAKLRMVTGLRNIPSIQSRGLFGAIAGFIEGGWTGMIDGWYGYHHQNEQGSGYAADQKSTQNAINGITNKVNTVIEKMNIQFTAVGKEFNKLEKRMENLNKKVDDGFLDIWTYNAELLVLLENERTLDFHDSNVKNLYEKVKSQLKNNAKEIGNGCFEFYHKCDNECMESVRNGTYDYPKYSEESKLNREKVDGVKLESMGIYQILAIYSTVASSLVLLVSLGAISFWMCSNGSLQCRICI

With CC(=O)c1cc(C)c(O)c(Cc2[nH]c3ccccc3c2Cc2c(O)c(C)cc(C(C)=O)c2O)c1O the Activity (Influenza A virus [1]) was “Active”, the Activity [2] was “Non-Toxic” and the dose excreted at 72 h [3] was 0.3%. For the same compound, the Activity (Influenza A virus [4]) was “Dose-dependent effect”, the Cmax [5] was 16 ng/mL and the dose excreted at 72 h [6] was 0.03%. The Activity (Influenza A virus [7]) was “Active”, the bioavailability [8] was 5.7% and the remaining at 1 h, 2 µM [9] was 0.8%. For the same compound, the Activity (Influenza A virus [10]) was “Active”, the “Ratio CC50/IC50” value [11] was 55.8 and the Activity [12] was “Non-Toxic”. It also gave a remaining at 1 h, 2 µM [13] of 36.6%, a dose excreted at 72 h [14] of 96.4% and a Kd [15] of 7.3 µM. For the same compound, the IC50 (Influenza A virus [16]) was < 13 µg/mL, the AUC(0-t) [17] was 1360 ng·h/mL and the Activity [18] was “Non-Toxic”. For the same compound, the inhibition [19] was “Active” and the Activity (Influenza A virus H3N2) was “Dose-dependent effect”.
